# L major viab = Leishmania major promastigote growth inhibition, primary screen; Leishmania major promastigotes, resazurin fluorescence viability; inhibition, % at 10 µM; actives 9% (n = 200,000); in the data active means inhibition above about 50%;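 further: promastigotes grown with compound for 44 hours at 28 °C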
# KCC2 mod = KCC2 cotransporter modulators, thallium flux, primary screen, cell-based, HEK293 KCC2, FluoZin-2 fluorescence, MLSMR; Solute carrier family 12 member 5 (Homo sapiens), Q9H2X9; KCC2 cells, thallium flux FluoZin-2 fluorescence; B-score of Tl+ flux slope (higher = more flux/activation; lower = inhibition) at 10 µM; actives 2.2% (n = 190,000); AID 1456, 2008;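 active means thallium flux slope and its plate-corrected score both differing from the plate sample mean at a set confidence after two filtering rounds, in either direction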;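 further: slope of fluorescence scaled to starting intensity during 10 to 20 s after thallium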
# Diaphorase inh = diaphorase inhibitors and chemical oxidizers, primary screen, counter-screen for diaphorase-coupled primary assays, biochemical, uHTS, resorufin fluorescence; inhibition, % at 20 µM; AID 1217, 2008; actives 0.69% (n = 190,000); diaphorase resazurin-to-resorufin fluorescence, NADH, 16 min; bacterial (C. kluyveri) enzyme, not human;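 active means primary screen inhibition at 20 µM above a set limit, cut at about 50% in these data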;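 further: plate controls were DMSO with full reaction for no effect and wells lacking NADH for full effect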
#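 Test system: Clostridium kluyveri diaphorase enzyme / Quantity: diaphorase at 0.14 U/mL in enzyme working solution / Incubation: 16-min room-temperature incubation before reading / Benchmarks: NADH-free wells as positive control, DMSO-only neutral wells / Signal: resorufin fluorescence 544/590 nm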
# Diaphorase act = compounds boosting diaphorase resazurin reduction – biochemical, uHTS, resorufin fluorescence, counter-screen for diaphorase-coupled primary assays, primary screen. Diaphorase/resazurin coupled assay, 16 min; stronger effect = higher value; 1 = vehicle wells, 0 = NADH-free wells. activation factor at 20 µM. actives 0.005% (n = 190,000). AID 1229, 2008;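 active means diaphorase activity raised at least twofold by the compound at 20 µM; inactive means activation factor below 2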
#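 System – purified diaphorase enzyme from Clostridium kluyveri · Input – enzyme 0.07 U/mL final · Also added – final NADH 0.114 mM, resazurin 0.1 mM · Measured by – fluorescence of resorufin, 544 nm excitation, 590 nm emission · Timing – 16 min enzyme reaction, ambient temperature · Measure – resorufin increase flagging diaphorase activators or reducers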
# ROMK mod = ROMK potassium channel modulators, primary screen, cell-based, thallium flux, MLSMR library | AID 1918, 2009 | B-score at 10 µM | Tet-inducible ROMK, thallium flux fluorescence; actives lie on both sides | actives 2% (n = 130,000);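 active means signal ratio slope over the read window, or its plate-corrected B-score, at least 3 SD from the plate mean, either direction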;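 further: B-score of the F/F0 ratio slope over 7 to 12 s after thallium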
# Target sequence (P48048 whole entry, looked up): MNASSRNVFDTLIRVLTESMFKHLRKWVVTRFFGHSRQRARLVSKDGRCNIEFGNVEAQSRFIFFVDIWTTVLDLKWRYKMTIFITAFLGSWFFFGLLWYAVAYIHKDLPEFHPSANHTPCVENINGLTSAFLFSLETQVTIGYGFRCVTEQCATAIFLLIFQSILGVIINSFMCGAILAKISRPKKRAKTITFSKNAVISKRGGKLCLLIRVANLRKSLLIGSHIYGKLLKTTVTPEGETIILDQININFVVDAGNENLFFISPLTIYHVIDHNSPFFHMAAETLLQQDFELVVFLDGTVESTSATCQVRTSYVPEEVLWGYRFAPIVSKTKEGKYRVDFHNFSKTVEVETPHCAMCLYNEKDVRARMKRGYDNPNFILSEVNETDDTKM
# WT yeast gro inh = growth inhibition of WT strain, primary screen, mitochondrial fusion inhibitor project, WT and mutant strains, chemical genetic | inhibition, % at 10 µM | actives 2.1% (n = 190,000) | AID 1362, 2008 | mitochondrial fusion phenotypic screen; in the data active means inhibition above about 58%; tested in S. cerevisiae
# Numbers without * were called inactive; . = no result given; ! = not active in a repeat. In the library only some 12% were active in any assay of this set; here they are far more common.
SMILES,L major viab,KCC2 mod,Diaphorase inh,Diaphorase act,ROMK mod,WT yeast gro inh
CN1CCN(CCCN2c3ccccc3Sc3ccc(C(F)(F)F)cc32)CC1,86*,0.29,5,1,.,93*!
Cc1cc(C(F)(F)F)nn1CC(=O)NNC(=S)Nc1cccc(Cl)c1,-7,0.52,9,0.9,-0.45,-8
O=C(/C=C/c1cccc([N+](=O)[O-])c1)c1cccs1,89*,1.5,6,0.9,-0.73,10
NC(=O)c1nsc(C(=O)N(CC(=O)NC2CCCC2)c2cnc3ccccc3c2)c1N,.,0.65,.,.,.,.
COc1ccc2c(c1)C1=C(CC2)C(c2ccc(C)cc2)NC(=S)N1 (stereo not given),34,-0.078,18,0.8,-1.5,80*
COc1cc(/C=N/NC(=O)CC23CC4CC(CC(C4)C2)C3)cc(Br)c1OCC(=O)N(C)C,93*,0.54,14,0.9,.,-13
Cn1c(-c2cccc(Br)c2)n[nH]c1=O,-2,0.49,-19,1.2,-0.0041,5
O=S(=O)(c1ccc(NC(=S)NCCc2ccccc2)cc1)N1CCOCC1,69*,-4.1,26,0.7,-1.5,7
O=C(NC1CCCCCC1)c1ccc(CN2CCOCC2)cc1,59*,0.38,10,0.9,.,12
CC(C)=C1C2CCC1C1C(=O)N(NC(=O)COc3ccc(Cl)c(C)c3)C(=O)C21 (stereo not given),76*,-0.42,2,1,0.52,24
CCOc1ccc(Br)cc1S(=O)(=O)Nc1ccc(N2CCOCC2)cc1,8,2.1,12,0.9,1.2,21
Clc1ccc2nncn2n1,19,1.8,10,0.9,0.059,-7
O=C(Nc1nc2c(ccc3ccccc32)s1)c1ccco1,8,-1.4,17,0.8,-0.75,2
CCn1ccnc1CN1CCCC(CO)(Cc2cccc(OC)c2)C1 (stereo not given),96*,0.15,12,0.9,-1.7,-5
COc1ccc2c(C)cc(SCC(=O)Nc3ccc(Cl)cn3)nc2c1,59*,0.42,3,1,.,-4
Cc1ccc(C2NC(c3ccc(C)cc3)C(C)C(=NO)C2C)cc1 (stereo not given),8,.,24,0.8,.,83*
CC(C)(C)NC(=S)NCc1ccncc1,1,.,8,0.9,0.52,1
Brc1ccccc1-c1nnc(COc2ncnc3ccccc23)o1,.,-0.39,.,.,.,.
CC(C)c1ccc(/C=C2\Oc3c(ccc(O)c3CN3CCN(C)CC3)C2=O)cc1,5,-0.42,3,1,-6.6*,10
C/C(=N\Nc1ccc(F)cc1)c1ccncc1,84*,1.4,12,0.9,-0.53,23
COc1c(Cl)cccc1-c1cn2ccccc2n1,.,0.48,.,.,-0.32,.
COc1ccc(OCC(=O)Nc2ccc(N3CCN(C(=O)c4ccccc4C)CC3)cc2)cc1,35,0.49,-7,1.1,0.0081,9
Cc1nn(CC(=O)NCc2ccco2)c(C)c1[N+](=O)[O-],.,0.31,.,.,0.37,.
COc1ccccc1/C=C/C(=O)Oc1cccc2cccnc12,99*,-3.5,23,0.8,.,8
CCCCN(CCCC)C(=S)NC(=O)c1ccccc1Cl,0,65*,19,0.8,2.7*,64*
Cc1ccccc1CSc1nc(-c2ccccc2)cc(=O)[nH]1,-4,0.37,13,0.9,.,1
COc1ccc(OCC(O)CNC(=O)c2ccc(C)cc2)cc1 (stereo not given),.,0.022,.,.,.,.
CCCCC(CCC(=O)Nc1cc([N+](=O)[O-])ccc1O)C(=O)O (stereo not given),-7,1.5,3,1,0.8,-11

# Screening data as filed in PubChem BioAssay.
